The results in this text go back to ChEMBL document CHEMBL1147918, “Novel 5-substituted 1-pyrazolol analogues of ibotenic acid: synthesis and pharmacology at glutamate receptors” (Bioorg Med Chem, 2007).

Experiment [1] has as its target T1, Metabotropic glutamate receptor 2 (Rattus norvegicus, UniProt P31421). In words: (§1) Agonist activity at rat mGluR2 receptor expressed in CHO cells assessed as effect on intracellular cAMP level. It counts as functional, cell-based. A digest of the protocol:
(§2)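 Means of at least three independent experiments, expressed as pEC50 or pKi ± SEM.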

Experiment [2] addresses T2, Metabotropic glutamate receptor 1 (Rattus norvegicus, UniProt P23385). In words: Agonist activity at rat mGluR1a receptor expressed in CHO cells assessed as effect on intracellular calcium level. Format: functional, cell-based. A digest of the protocol: as §2
For experiment [3], the target named is Metabotropic glutamate receptor 4 (Rattus norvegicus, UniProt P31423). In words: Agonist activity at rat mGluR4 receptor expressed in CHO cells assessed as effect on intracellular cAMP level. Format: functional, cell-based. The method in brief: as §2
Experiment [4] is described as follows: Displacement of [3H]AMPA from AMPA receptor in rat cortical membrane. Format: cell membranes. A digest of the protocol:
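Rat brain membranes prepared per Ransom and Stec; native AMPA receptor affinity measured with 5 nM [3H]AMPA. Means of at least three to four independent experiments; values as pIC50 or pKi ± SEM.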

The target in the next experiment is Glutamate NMDA receptor. In words: Displacement of [3H]CGP39653 from NMDA receptor in rat cortical membrane. It counts as cell membranes. The method in brief:
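NMDA receptor affinity on rat brain membranes prepared per Ransom and Stec, radioligand 2 nM [3H]CGP39653. Means of at least three to four independent experiments; pIC50 or pKi ± SEM.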

The nature of experiment [5]: Displacement of [3H]KA from KA receptor in rat cortical membrane. Format: cell membranes. A digest of the protocol: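 Native kainate receptor binding on rat brain membranes (Ransom and Stec preparation) using 5 nM [3H]KA. Means of at least three to four independent experiments, reported as pIC50 or pKi ± SEM.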
For experiment [6], the target named is T1, Metabotropic glutamate receptor 2. In words: Antagonist activity at rat mGluR2 receptor expressed in CHO cells assessed as effect on intracellular cAMP level. It counts as functional, cell-based. A digest of the protocol: as §2
The target in experiment [7] is T2, Metabotropic glutamate receptor 1. In words: Antagonist activity at rat mGluR1a receptor expressed in CHO cells assessed as effect on intracellular calcium level. It counts as functional, cell-based. The method in brief:
as §2

Experiment [8] concerns the target Metabotropic glutamate receptor 2 (Rattus norvegicus) (UniProt P31421). The experiment is described as §1. Format: functional, cell-based. The method in brief:
as §2

Chain of Metabotropic glutamate receptor 4 (P31423 whole entry): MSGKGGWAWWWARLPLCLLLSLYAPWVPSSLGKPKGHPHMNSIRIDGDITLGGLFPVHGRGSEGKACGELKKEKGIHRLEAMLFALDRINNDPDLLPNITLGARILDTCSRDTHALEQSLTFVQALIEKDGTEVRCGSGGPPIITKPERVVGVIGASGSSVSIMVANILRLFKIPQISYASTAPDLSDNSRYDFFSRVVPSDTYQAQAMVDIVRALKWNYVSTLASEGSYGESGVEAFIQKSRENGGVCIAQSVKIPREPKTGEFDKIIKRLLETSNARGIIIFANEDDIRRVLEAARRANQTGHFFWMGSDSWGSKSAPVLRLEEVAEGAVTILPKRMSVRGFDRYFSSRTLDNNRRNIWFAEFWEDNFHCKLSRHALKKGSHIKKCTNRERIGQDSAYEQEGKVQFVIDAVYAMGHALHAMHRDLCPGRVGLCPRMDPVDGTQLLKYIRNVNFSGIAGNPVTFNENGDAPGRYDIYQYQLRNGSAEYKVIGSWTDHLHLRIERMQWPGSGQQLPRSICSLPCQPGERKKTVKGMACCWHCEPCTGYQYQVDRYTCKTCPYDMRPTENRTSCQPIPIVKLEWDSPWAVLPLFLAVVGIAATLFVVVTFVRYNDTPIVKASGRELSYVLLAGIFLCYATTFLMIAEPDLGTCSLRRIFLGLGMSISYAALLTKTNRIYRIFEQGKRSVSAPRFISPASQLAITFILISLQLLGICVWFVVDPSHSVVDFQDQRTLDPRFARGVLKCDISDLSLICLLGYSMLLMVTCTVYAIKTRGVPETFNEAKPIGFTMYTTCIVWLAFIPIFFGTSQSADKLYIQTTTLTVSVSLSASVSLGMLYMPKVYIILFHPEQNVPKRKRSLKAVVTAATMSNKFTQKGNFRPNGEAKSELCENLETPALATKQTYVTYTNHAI
T2 sequence (P23385 whole entry): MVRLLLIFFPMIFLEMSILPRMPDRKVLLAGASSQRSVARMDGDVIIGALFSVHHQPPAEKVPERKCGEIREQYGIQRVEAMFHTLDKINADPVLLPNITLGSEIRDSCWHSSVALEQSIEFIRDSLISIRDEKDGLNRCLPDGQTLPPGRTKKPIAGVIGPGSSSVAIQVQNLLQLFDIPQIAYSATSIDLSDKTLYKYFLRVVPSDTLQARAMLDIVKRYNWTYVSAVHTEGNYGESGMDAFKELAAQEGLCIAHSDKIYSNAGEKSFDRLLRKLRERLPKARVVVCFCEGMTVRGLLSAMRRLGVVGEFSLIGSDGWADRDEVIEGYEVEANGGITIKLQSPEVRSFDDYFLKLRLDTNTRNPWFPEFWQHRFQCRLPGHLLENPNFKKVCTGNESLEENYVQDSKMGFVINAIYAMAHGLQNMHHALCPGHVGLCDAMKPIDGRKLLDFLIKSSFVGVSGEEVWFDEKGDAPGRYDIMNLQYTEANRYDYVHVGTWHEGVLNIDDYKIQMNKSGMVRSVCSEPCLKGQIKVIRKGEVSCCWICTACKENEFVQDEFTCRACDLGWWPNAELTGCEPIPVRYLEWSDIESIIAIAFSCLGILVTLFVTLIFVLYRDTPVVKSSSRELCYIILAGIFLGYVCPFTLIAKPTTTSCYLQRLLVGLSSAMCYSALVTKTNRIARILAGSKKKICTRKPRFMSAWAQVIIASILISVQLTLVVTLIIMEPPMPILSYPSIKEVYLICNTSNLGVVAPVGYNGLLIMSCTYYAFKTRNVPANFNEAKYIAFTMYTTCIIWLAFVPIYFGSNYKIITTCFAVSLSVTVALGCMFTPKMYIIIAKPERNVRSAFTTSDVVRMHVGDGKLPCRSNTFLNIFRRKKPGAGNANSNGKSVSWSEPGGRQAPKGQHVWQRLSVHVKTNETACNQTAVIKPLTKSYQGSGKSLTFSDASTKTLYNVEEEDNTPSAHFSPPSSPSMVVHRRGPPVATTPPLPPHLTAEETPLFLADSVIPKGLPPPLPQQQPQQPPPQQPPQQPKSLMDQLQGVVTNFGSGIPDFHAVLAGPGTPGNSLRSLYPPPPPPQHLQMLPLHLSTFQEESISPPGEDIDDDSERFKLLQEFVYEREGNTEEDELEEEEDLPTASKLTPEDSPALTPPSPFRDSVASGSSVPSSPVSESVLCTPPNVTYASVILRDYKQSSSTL
T1 sequence (P31421 whole entry): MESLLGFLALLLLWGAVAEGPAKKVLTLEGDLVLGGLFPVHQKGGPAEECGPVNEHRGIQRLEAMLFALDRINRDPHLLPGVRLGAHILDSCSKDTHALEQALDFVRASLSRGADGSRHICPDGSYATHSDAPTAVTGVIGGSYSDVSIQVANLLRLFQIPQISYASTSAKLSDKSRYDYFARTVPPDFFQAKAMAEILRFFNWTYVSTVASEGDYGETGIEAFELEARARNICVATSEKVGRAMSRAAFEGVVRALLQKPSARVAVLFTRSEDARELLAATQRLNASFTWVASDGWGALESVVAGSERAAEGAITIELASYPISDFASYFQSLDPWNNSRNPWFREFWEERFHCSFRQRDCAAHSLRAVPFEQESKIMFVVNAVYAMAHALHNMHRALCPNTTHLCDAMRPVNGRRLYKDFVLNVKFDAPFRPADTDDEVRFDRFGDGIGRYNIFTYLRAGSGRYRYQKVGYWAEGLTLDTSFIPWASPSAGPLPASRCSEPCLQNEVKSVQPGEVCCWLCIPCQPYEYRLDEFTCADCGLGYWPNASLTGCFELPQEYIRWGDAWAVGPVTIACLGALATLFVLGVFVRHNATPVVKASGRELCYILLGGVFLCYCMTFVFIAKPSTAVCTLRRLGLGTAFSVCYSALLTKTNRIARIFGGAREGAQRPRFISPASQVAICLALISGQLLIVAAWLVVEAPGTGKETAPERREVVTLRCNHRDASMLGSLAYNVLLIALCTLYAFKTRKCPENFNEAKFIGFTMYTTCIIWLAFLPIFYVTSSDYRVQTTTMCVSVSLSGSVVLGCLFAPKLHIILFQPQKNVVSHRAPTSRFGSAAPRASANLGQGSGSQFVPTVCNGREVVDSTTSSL
Chain of Metabotropic glutamate receptor 2 (Rattus norvegicus) (P31421 19-872 limits assumed): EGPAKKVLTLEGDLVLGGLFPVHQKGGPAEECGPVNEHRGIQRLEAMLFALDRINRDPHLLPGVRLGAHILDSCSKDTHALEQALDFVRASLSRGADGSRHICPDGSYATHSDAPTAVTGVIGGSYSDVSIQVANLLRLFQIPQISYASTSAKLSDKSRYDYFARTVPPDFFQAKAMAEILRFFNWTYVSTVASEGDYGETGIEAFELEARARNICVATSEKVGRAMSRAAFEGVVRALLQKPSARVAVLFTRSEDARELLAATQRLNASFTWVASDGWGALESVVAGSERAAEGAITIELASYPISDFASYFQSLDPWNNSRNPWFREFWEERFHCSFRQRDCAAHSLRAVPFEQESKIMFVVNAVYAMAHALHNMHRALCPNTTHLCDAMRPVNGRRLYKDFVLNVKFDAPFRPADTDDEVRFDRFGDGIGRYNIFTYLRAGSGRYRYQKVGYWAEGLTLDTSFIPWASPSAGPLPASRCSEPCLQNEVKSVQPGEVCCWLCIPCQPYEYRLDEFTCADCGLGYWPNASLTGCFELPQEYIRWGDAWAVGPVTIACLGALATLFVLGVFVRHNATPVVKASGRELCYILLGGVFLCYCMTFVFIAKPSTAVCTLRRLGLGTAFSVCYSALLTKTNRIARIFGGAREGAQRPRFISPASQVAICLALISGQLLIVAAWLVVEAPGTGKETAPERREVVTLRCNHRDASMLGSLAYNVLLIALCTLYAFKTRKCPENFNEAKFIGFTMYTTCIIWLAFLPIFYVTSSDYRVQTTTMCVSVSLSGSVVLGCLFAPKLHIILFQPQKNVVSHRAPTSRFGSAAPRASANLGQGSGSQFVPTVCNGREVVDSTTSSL

For the compound `CCCc1c(C(N)C(=O)O)cnn1O` (racemic), the concentration for a half-maximal effect (EC50) in [1] (read-out: EC50) is 72 µM; in experiment [1] (read-out: Log EC50 (converted)), 67.6 µM; in experiment [2] it was > 1000 µM; in experiment [3], > 1000 µM. Also, the half-inhibitory concentration (IC50) in [4] and in experiment [5] was > 100 µM each time. Moreover, the inhibitory constant (Ki) at Glutamate NMDA receptor is > 100 µM.
Consider `NC(C(=O)O)c1cnn(O)c1-c1ccccc1` (racemic), for which the concentration giving a half-maximal response (EC50) in [2] and in experiment [3] was > 1000 µM each time. The Ki in experiment [6] was 180 µM; on Glutamate NMDA receptor, > 100 µM. The IC50 in experiment [4] and in experiment [5] was > 100 µM each time.
As to `NC(C(=O)O)c1cnn(O)c1CC1CCCCC1` (racemic), the EC50 in [2] and in experiment [3] was > 1000 µM in each case. In addition, the Ki in experiment [6] was 32 µM; on Glutamate NMDA receptor, > 100 µM. The IC50 in experiment [4] and in experiment [5] was > 100 µM each time.
`NC(C(=O)O)c1cnn(O)c1C(c1ccccc1)c1ccccc1` (racemic): the EC50 in experiment [1] (read-out: EC50), in experiment [2] and in [3] was > 1000 µM each time. Further, the IC50 in [4] was > 100 µM; in experiment [5], 47 µM. Further, the Ki at Glutamate NMDA receptor was > 100 µM. Moreover, the “Log IC50” value in experiment [5] is -4.33.
Take `CCCCc1c(C(N)C(=O)O)cnn1O` (racemic): the concentration giving a half-maximal response (EC50) in experiment [1] (read-out: EC50), in experiment [2] and in experiment [3] was > 1000 µM throughout. For the same compound, the IC50 in experiment [4] and in experiment [5] was > 100 µM throughout. The Ki at Glutamate NMDA receptor was > 100 µM.
On to `CCc1c(C(N)C(=O)O)cnn1O` (racemic), for which the EC50 in experiment [1] (read-out: EC50) was 57 µM; in experiment [2], > 1000 µM; in experiment [3], > 1000 µM. The half-maximal inhibitory concentration (IC50) in experiment [4] and in experiment [5] was > 100 µM throughout. The same compound came in with a Ki at Glutamate NMDA receptor of 32 µM.
Take `NC(C(=O)O)c1cnn(O)c1CCCc1ccccc1` (racemic): the EC50 in experiment [3] was > 1000 µM. Also, the inhibition constant Ki was determined as 260 µM in experiment [7] (read-out: Ki), 67 µM in [6] and 54 µM at Glutamate NMDA receptor. In addition, the concentration for half-maximal inhibition (IC50) in experiment [4] and in experiment [5] was > 100 µM in each case.
Turning to `NC(C(=O)O)c1cnn(O)c1Cc1ccccc1` (racemic), the EC50 in experiment [2] and in [3] was > 1000 µM throughout. Further, the Ki in experiment [6] stood at 120 µM; on Glutamate NMDA receptor, 67 µM. Further, the IC50 in experiment [4] and in experiment [5] was > 100 µM in each case.
For the compound `NC(C(=O)O)c1cnn(O)c1CC1CC1` (racemic), the EC50 in experiment [1] (read-out: EC50), in experiment [2] and in experiment [3] was > 1000 µM throughout. The half-inhibitory concentration (IC50) in experiment [4] and in experiment [5] was > 100 µM in each case. Also, the affinity at Glutamate NMDA receptor, expressed as Ki, was 35 µM. In addition, the “Log Ki” value at Glutamate NMDA receptor is given as -4.47.
For `NC(C(=O)O)c1cnn(O)c1Br` (racemic), in experiment [8], the Activity amounted to 43%. Besides, the half-maximal effective concentration (EC50) in experiment [1] (read-out: EC50) was 170 µM; in experiment [1] (read-out: Log EC50 (converted)) it was 151 µM; in [2] it was > 1000 µM; in [3] it was > 1000 µM. The IC50 in experiment [4] and in [5] was > 100 µM each time. On Glutamate NMDA receptor, this compound showed a Ki of 25 µM.
`CCCCCc1c(C(N)C(=O)O)cnn1O` (racemic): the EC50 in [1] (read-out: EC50), in [2] and in experiment [3] was > 1000 µM in each case. Moreover, the concentration for half-maximal inhibition (IC50) in [4] and in experiment [5] was > 100 µM throughout. The Ki at Glutamate NMDA receptor was > 100 µM.
`NC(C(=O)O)c1cnn(O)c1CCc1ccccc1` (racemic): the half-maximal effective concentration (EC50) in experiment [1] (read-out: EC50) and in experiment [3] was > 1000 µM in each case. For the same compound, the inhibition constant (Ki) in [7] (read-out: Ki) was 230 µM; in [7] (read-out: Log Ki (converted)) it was 195 µM; on Glutamate NMDA receptor, > 100 µM. Besides, the IC50 in [4] and in [5] was > 100 µM each time.
